Measurements as given in ChEMBL document CHEMBL2010782, “Combination of a Beta adrenoceptor modulator and a norepinephrine-serotonin uptake inhibitor for the treatment of obesity” (ACS Med Chem Lett, 2011).
Values belong to the compound of their own block, whether it stands above or below them. Activity calls are given as the source filed them. The calls are words filed in the database; no cut-off is given here.

Columns and labels:
Rattus norvegicus [1] = assay: Antiobesity activity in Long-Evans rat assessed as increase in lipid utilization at 10 mg/kg, po measured after 4 hrs by indirect calorimetry analysis relative to control; type: functional, organism-based; set-up: dose 10 mg/kg
How it was run: (§1)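 Male Long–Evans rats with diet-induced obesity on a caloric dense diet received single oral doses of 3 or 10 mg/kg, with vehicle-treated rats as controls. Respiratory quotient (lipid utilization) and energy expenditure were followed by indirect calorimetry for about 4 h. Groups were compared by ANOVA with SNK post hoc test, p < 0.05.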

Rattus norvegicus [2] = assay: Antiobesity activity in po dosed Long-Evans rat assessed as increase in energy expenditure measured after 4 hrs by indirect calorimetry analysis relative to control; type: functional, organism-based; how it was run: as §1
Rattus norvegicus [3] = assay: Antiobesity activity in Long-Evans rat assessed as decrease in respiratory quotient at 3 to 10 mg/kg, po measured after 4 hrs by indirect calorimetry analysis relative to control; type: functional, organism-based; how it was run: as §1
Rattus norvegicus [4] = assay: Antiobesity activity in po dosed Long-Evans rat assessed as increase in lipid utilization measured after 4 hrs by indirect calorimetry analysis relative to control; type: functional, organism-based; how it was run: as §1
[5] = molecular target: Beta-3 adrenergic receptor (Rattus norvegicus) (UniProt P26255); assay: Agonist activity at rat adrenergic beta3 receptor expressed in DHB-11 CHO cells assessed as cAMP accumulation after 20 mins by scintillation proximity assay relative to isoproterenol; type: functional, cell-based
Beta-3 adrenergic receptor (Rattus norvegicus), sequence (P26255 whole entry): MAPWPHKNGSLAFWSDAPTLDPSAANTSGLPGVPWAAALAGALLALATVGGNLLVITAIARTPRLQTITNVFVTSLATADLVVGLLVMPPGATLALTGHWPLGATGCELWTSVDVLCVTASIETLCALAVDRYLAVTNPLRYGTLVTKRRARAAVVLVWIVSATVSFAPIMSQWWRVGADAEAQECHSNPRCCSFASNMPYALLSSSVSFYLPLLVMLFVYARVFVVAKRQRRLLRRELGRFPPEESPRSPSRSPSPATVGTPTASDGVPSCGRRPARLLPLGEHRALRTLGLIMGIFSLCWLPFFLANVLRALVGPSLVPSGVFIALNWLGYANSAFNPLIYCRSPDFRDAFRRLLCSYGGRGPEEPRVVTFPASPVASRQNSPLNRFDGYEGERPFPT

[6] = molecular target: T1, Beta-1 adrenergic receptor (Homo sapiens, UniProt P08588); assay: Agonist activity at human adrenergic beta1 receptor expressed in DHB-11 CHO cells assessed as cAMP accumulation after 20 mins by scintillation proximity assay relative to isoproterenol; type: functional, cell-based
How it was run: (§2)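 Whole-cell functional assay in transfected CHO cells expressing the human receptor, read as stimulated cAMP accumulation. Values are reported as the geometric mean ± standard deviation, with the number of runs (n) given.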
Target sequence in this assay (P08588 whole entry, looked up): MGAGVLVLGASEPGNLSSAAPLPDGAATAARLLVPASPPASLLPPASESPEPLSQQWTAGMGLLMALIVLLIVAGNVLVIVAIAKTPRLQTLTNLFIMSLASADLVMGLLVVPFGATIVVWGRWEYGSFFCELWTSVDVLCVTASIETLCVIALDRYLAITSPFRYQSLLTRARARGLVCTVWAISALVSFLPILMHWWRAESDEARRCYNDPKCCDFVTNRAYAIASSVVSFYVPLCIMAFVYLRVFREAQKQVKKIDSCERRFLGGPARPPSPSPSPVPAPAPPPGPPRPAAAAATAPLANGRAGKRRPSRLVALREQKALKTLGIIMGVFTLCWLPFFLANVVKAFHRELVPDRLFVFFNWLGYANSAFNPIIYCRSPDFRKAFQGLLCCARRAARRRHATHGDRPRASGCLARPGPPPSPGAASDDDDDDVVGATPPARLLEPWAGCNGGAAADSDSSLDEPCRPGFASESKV

[7] = molecular target: T2, Beta-2 adrenergic receptor (Homo sapiens, UniProt P07550); assay: Agonist activity at human adrenergic beta2 receptor expressed in DHB-11 CHO cells assessed as cAMP accumulation after 20 mins by scintillation proximity assay relative to isoproterenol; type: functional, cell-based; how it was run: as §2
Target sequence in this assay (P07550 whole entry, looked up): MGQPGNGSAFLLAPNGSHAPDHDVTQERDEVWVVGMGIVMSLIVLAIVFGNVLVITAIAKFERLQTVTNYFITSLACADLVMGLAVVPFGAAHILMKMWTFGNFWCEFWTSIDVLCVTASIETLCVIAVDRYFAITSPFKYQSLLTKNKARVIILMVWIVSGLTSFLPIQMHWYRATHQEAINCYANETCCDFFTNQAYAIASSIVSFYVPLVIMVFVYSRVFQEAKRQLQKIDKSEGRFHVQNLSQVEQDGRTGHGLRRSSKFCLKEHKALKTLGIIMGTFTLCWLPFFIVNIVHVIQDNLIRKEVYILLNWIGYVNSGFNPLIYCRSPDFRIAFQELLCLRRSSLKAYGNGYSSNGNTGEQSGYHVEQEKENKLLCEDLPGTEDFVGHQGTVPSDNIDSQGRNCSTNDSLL

[8] = molecular target: T3, Beta-3 adrenergic receptor (Homo sapiens, UniProt P13945); assay: Agonist activity at human adrenergic beta3 receptor expressed in DHB-11 CHO cells assessed as cAMP accumulation after 20 mins by scintillation proximity assay relative to isoproterenol; type: functional, cell-based
Target sequence in this assay (P13945 whole entry, looked up): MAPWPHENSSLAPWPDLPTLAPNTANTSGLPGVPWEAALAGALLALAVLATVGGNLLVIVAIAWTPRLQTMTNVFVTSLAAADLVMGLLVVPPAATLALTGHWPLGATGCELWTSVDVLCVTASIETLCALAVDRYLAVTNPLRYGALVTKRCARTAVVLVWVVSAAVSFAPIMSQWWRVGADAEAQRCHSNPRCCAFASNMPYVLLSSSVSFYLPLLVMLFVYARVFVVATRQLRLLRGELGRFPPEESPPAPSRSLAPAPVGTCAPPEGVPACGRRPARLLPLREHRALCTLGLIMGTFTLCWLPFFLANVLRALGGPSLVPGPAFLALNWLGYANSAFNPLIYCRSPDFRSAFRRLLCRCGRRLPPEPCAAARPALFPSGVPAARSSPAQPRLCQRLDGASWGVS

Homo sapiens [9] = species on record: Homo sapiens; assay: Inhibition of sibutramine-induced increase in systolic blood pressure in human at 30 to 300 mg; type: functional, Artery
Homo sapiens [10] = species on record: Homo sapiens; assay: Inhibition of sibutramine-induced increase in heart rate in human at 30 to 300 mg; type: functional
[11] = Tmax in healthy human plasma; type: ADME, organism-based
How it was run: (§3)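 Healthy human volunteers were dosed and plasma concentrations followed over time. Tmax was taken from the plasma profile, and terminal elimination half-life was estimated after a 60-mg dose.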

[12] = Elimination half life in healthy human at 60 mg; type: ADME, organism-based; details: in vivo, read-out: beta t1/2 (converted); how it was run: as §3
Homo sapiens [13] = species on record: Homo sapiens; assay: Inhibition of sibutramine-induced increase in diastolic blood pressure in human at 30 to 300 mg; type: functional, Artery
[14] = molecular target: T2, Beta-2 adrenergic receptor; assay: Agonist activity at human adrenergic beta2 receptor expressed in DHB-11 CHO cells assessed as cAMP accumulation after 20 mins by scintillation proximity assay; type: functional, cell-based
Target sequence in this assay (P07550 whole entry): as the sequence (P07550 whole entry, looked up) above

[15] = molecular target: Beta-3 adrenergic receptor (Rattus norvegicus, UniProt P26255); assay: Agonist activity at rat adrenergic beta3 receptor expressed in DHB-11 CHO cells assessed as cAMP accumulation after 20 mins by scintillation proximity assay; type: functional, cell-based
Beta-3 adrenergic receptor (Rattus norvegicus, UniProt P26255), sequence (P26255 whole entry): as the sequence (P26255 whole entry) above

[16] = molecular target: T3, Beta-3 adrenergic receptor; assay: Agonist activity at human adrenergic beta3 receptor expressed in DHB-11 CHO cells assessed as cAMP accumulation after 20 mins by scintillation proximity assay; type: functional, cell-based
Target sequence in this assay (P13945 whole entry): as the sequence (P13945 whole entry, looked up) above

[17] = molecular target: T1, Beta-1 adrenergic receptor; assay: Agonist activity at human adrenergic beta1 receptor expressed in DHB-11 CHO cells assessed as cAMP accumulation after 20 mins by scintillation proximity assay; type: functional, cell-based
Target sequence in this assay (P08588 whole entry): as the sequence (P08588 whole entry, looked up) above

[18] = molecular target: T1, Beta-1 adrenergic receptor; assay: Displacement of [125I]Iodocyanopindolol from human adrenergic beta1 receptor expressed in insect sf9 cells by scintillation counting
Target sequence in this assay (P08588 whole entry): as the sequence (P08588 whole entry, looked up) above

[19] = molecular target: T2, Beta-2 adrenergic receptor; assay: Displacement of [125I]Iodocyanopindolol from human adrenergic beta2 receptor expressed in insect sf9 cells by scintillation counting
Target sequence in this assay (P07550 whole entry): as the sequence (P07550 whole entry, looked up) above

Emax [5]: 55.5% | Emax [6]: < 10% | Emax [7]: < 10% | Emax [8]: 73.8%
SMILES: CC(C)(Cc1ccc(Oc2ccc(C(N)=O)cn2)cc1)NC[C@H](O)COc1cccc2[nH]c3ccccc3c12 [listing 1 of 3 here]
Activity (Rattus norvegicus [1]): Active | Activity (Rattus norvegicus [2]): Dose-dependent effect | Activity (Rattus norvegicus [3]): Active | Activity (Rattus norvegicus [4]): Dose-dependent effect

Tmax [11]: 2 h | half-life [12]: 540 min
SMILES: CC(C)(Cc1ccc(Oc2ccc(C(N)=O)cn2)cc1)NC[C@H](O)COc1cccc2[nH]c3ccccc3c12 [LY377604]
Activity (Homo sapiens [9]): 5.5 mmHg | Activity (Homo sapiens [10]): 10.5 bpm | Activity (Homo sapiens [13]): 4.2 mmHg

EC50 [14]: > 3.16 µM | EC50 [15]: 5 nM | EC50 [16]: 2.4 nM | EC50 [17]: > 3.16 µM
SMILES: CC(C)(Cc1ccc(Oc2ccc(C(N)=O)cn2)cc1)NC[C@H](O)COc1cccc2[nH]c3ccccc3c12 [listing 2 of 3 here]

Ki [18]: 0.023 nM | Ki [19]: 0.012 nM
SMILES: CC(C)(Cc1ccc(Oc2ccc(C(N)=O)cn2)cc1)NC[C@H](O)COc1cccc2[nH]c3ccccc3c12 [listing 3 of 3 here]
